# Biofilm kill mix: clotrimazole potentiators killing C. albicans biofilm, primary screen, 4-compound mixtures | 120,000 tested, 0.02% active | inhibition, % at 7.6 µM | C. albicans biofilm persisters + clotrimazole, fluorescence viability; primary screen in compound mixtures of four per well;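 note: compounds exposed to preformed 24 h biofilms for 48 h; 0% = untreated biofilm control and 100% = clotrimazole plus chlorhexidine kill blank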
#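 Assay system: C. albicans biofilms / Medium: RPMI/MOPS medium, pH 7.0 / Schedule: biofilm formation 24 h, compound exposure 48 h, 37 °C / Measured by: Alamar Blue fluorescence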
# Arbovirus anti: antivirals against arbovirus infection, primary screen, cell-based, full library, 10K replicate subset; 200,000 tested, 0.37% active; AID 1251, 2008; inhibition, % at 10 µM; arbovirus infection cell-based antiviral screen; in the data active = inhibition above about 30%
# NCF1 inh: p47phox/p22phox peptide binding inhibitors, primary screen, biochemical, uHTS, NADPH oxidase regulatory subunit; Neutrophil cytosol factor 1 (Homo sapiens), P14598; fluorescence polarization, 2 h; inhibition, % at 24.7 µM; 220,000 tested, 0.53% active; AID 1274, 2008;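 active = inhibition above about 30%, limit read from the data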;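 note: 0% = p47phox with labelled peptide and 100% = labelled peptide alone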
# Target sequence (P14598 whole entry, looked up): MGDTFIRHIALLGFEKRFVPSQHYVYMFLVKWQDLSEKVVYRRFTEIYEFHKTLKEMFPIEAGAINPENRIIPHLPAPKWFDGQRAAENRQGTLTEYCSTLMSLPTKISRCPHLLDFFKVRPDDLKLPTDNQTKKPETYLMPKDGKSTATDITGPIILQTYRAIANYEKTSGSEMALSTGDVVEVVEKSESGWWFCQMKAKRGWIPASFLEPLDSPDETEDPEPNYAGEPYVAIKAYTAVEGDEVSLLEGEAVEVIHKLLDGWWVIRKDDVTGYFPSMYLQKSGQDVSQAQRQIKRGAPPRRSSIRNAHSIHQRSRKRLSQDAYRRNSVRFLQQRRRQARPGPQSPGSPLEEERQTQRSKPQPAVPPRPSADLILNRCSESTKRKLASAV
# WT yeast gro inh: growth inhibition of WT strain, primary screen, mitochondrial fusion inhibitor project, WT and mutant strains, chemical genetic | mitochondrial fusion phenotypic screen | inhibition, % at 10 µM | 190,000 tested, 2.1% active | AID 1362, 2008; in the data active = inhibition above about 58%; tested in S. cerevisiae
# Hck-Nef inh: inhibitors of Nef-activated human Hck kinase, primary screen, biochemical, Z-Lyte FRET, 384-well, Hck-YEEI | Tyrosine-protein kinase HCK (Homo sapiens), P08631 | Recombinant Hck-YEEI plus Nef, Z-Lyte FRET kinase assay | inhibition, % at 20 µM | 220,000 tested, 0.68% active | AID 463187, 2010;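 active = Hck-Nef kinase inhibition above about 50%, limit read from the data; inactive = inhibition below that limit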;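 note: 0% = DMSO with Hck plus Nef and 100% = Hck alone without Nef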
# RAM inhibit: inhibitors of the yeast RAM network, primary screen, dse1pr::URA3 reporter, 5-FOA selection; 190,000 tested, 1.8% active; inhibition, % at 50 µM; S. cerevisiae dse1pr::URA3 reporter, 5-FOA growth OD615, 2 d; analog-sensitive cbk1-as2 kinase mutant strain;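 active = inhibition above a set limit, 3 SD over mean compound inhibition, cut at about 8.4% in these data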;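 note: 0% = DMSO-only wells with no growth and 100% = 10 µM 1-NA-PP1 full growth; inhibition rescues growth on 5-FOA so higher OD means more RAM inhibition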
# * marks the source's active call; other numbers are inactive results; x = no result given. This is a sample that favours compounds with a hit; in the whole collection about 4.6% have one here.
SMILES,Biofilm kill mix,Arbovirus anti,NCF1 inh,WT yeast gro inh,Hck-Nef inh,RAM inhibit
Cc1ccc(NC(=O)CN2C(=O)S/C(=C/c3ccc(-c4cc(C(=O)O)ccc4C)o3)C2=O)cc1C,x,-35,-44,-3,16,4
CC(c1ccccc1)n1c(-c2cccs2)nc2c(c(=O)c3ccccc3n2C)c1=O (stereo not given),17,x,-17,x,14,x
CNC(=S)NCc1ccc2[nH]c3c(c2c1)CCCC3,9,-1,-4,4,0,2
O=C(Nc1nc(COc2ccccc2)cs1)C12CC3CC(CC(C3)C1)C2,x,-15,0,59*,0,9.4*
CSCCC(NC(=O)c1ccc(Cl)cc1)C(=O)OCC(=O)Nc1cc(Cl)ccc1C (stereo not given),3,10,-24,23,4,10*
CCN(CC)c1nc2c(s1)C(=O)CC(C)(C)C2,x,11,-16,-2,4,-1
N#Cc1c(N)nc2c3c(sc(=N)c2c1N)NC(=O)CC3c1c(F)cccc1Cl (stereo not given),x,5,-34,20,13,8.8*
Cc1c(N=NC2=C(O)CCCC2=O)c(=O)n(-c2ccccc2)n1C,21,-6,-5,19,25,1
CCOC(=O)c1c(C)[nH]c(C)c1C(=O)CSc1nc2ccccc2c(=O)n1-c1ccccc1C,17,-7,8,27,-2,9.7*
Cc1ccc(C2=NOC(C)(c3nnc(-c4ccc(Cl)cc4)o3)C2)cc1 (stereo not given),14,x,-5,x,19,x
COc1cccc(C(=O)Oc2ccc3c(C)cc(=O)oc3c2C(C)=O)c1,18,2,-5,9,12,1
CCCc1cc(=O)oc2cc(OCc3cccc(OC)c3)c(Cl)cc12,4,-10,-6,9,6,11*
CN(C)C(=O)/C(C#N)=C\c1cc(Br)c(Sc2ccc(Cl)cc2)o1,26,3,4,88*,4,7
OCC1(CCOc2ccccc2)CCN(C2Cc3ccccc3C2)CC1,6,-3,5,9,3,0
Cc1[nH]c2ccccc2c1/C=C(\C#N)C(=O)NC(C)c1ccccc1 (stereo not given),x,10,-6,85*,0,2
Cc1ccc(NCC(=O)N=Nc2c(O)[nH]c3ccc([N+](=O)[O-])cc23)cc1,5,x,-6,x,23,x
COc1ccc(CCNC(=O)Cn2nnc(-c3cccs3)n2)cc1OC,x,0,0,x,1,2
O=C(CCl)Nc1ccc(Oc2cnc3ccccc3n2)cc1,x,16,-6,10,1,1
CSc1nc(S(=O)(=O)c2ccccc2)c(Cl)s1,17,-2,-1,-27,15,2
CCCCC1=CC2=CC(=O)C(C)(OC(=O)c3cnc4ccccc4n3)C(=O)C2=CO1 (stereo not given),18,x,4,x,65*,x
CC1CCCC(NC(=S)NC(=O)c2cncc(Br)c2)C1C (stereo not given),4,4,-4,62*,9,2
COc1ccccc1/C=C\C=N\n1c(C2CCCCC2)n[nH]c1=S,x,6,-9,70*,3,1
O=C(Nc1cnc2ccccc2c1)c1ccncc1,x,-6,3,10,6,1
CC1(C)OC(=O)C(=Cc2ccc(-c3ccc(S(N)(=O)=O)cc3)o2)C(=O)O1,20,4,-5,-13,58*,2
O=Cc1ccc(OCc2ccccn2)cc1,12,34*,-10,0,-5,0
SMILES,Biofilm kill mix,Arbovirus anti,NCF1 inh,WT yeast gro inh,Hck-Nef inh,RAM inhibit
COc1ccc(Cn2c(SCc3ccc(C)cc3)nc3cc(OC)c(OC)cc3c2=N)cc1Cl,x,-30,35*,96,-2,-1
COc1ccc(NC(=O)Nc2ccc(F)c(F)c2)c(OC)c1,8,-1,9,20,1,4
CCCCCCn1c(-c2ccco2)nc2oc3cc(OC)ccc3c(=O)c2c1=O,x,-13,-24,-11,0,8
CC(C)(C)c1nc(SCC(=O)Nc2nc3c(s2)CCCC3)c2ccccc2n1,x,5,-24,35,1,1
CN(C)/C=C/C(=O)c1ncc(C(F)(F)F)cc1Cl,18,19,-3,-4,12,1
Cc1nc(SCC(=O)Nc2c(C)nn(C)c2C)c2cnn(-c3ccccc3)c2n1,x,13,-4,-7,-1,0
Cc1ccc(NC(=O)OCc2cc(-c3ccccc3)on2)cc1,10,3,-3,16,5,9.9*
FC(F)(F)c1ccc(C2Nc3cccc4cccc(c34)N2)cc1,18,-8,-1,14,20,4
CCNC(=O)OCC12CC3CC(CC(C3)C1)C2,9,8,-2,-13,3,1
O=C(Nc1nc(SCc2ccc(F)cc2)ns1)c1ccco1,11,19,-20,68*,4,6
COc1ccccc1NS(=O)(=O)c1ccc(N/N=C/c2c(C)nn(-c3ccccc3)c2N2CCCC2)c([N+](=O)[O-])c1,6,0,2,18,2,9.6*
CC(=O)Oc1ccc(-c2cccc(C(=O)OCC(=O)Nc3ccccc3Oc3ccccc3)c2)cc1,15,-9,-8,-7,1,6
O=C(N/N=C/c1cccc(O)c1)c1ccc(COc2ccccc2Br)cc1,7,-17,-25,80*,5,0
CC(=O)c1ccc(N2CCN(C(=O)c3ccc(Cn4c(=S)[nH]c5ccc(N6CCOCC6)cc5c4=O)cc3)CC2)cc1,15,-17,9,-7,41,9.4*
CCOC(=O)c1oc2ccccc2c1CSc1nnc(-c2ccco2)o1,6,-3,-2,5,-2,3
CCCCCn1c(CN2CCN(c3cc(Cl)ccc3C)CC2)nc2c1c(=O)[nH]c(=O)n2C,x,1,-12,65*,0,1
C=CCn1c(COc2ccccc2-c2ccccc2)nnc1SCC(=O)NC(=O)NCc1ccco1,x,-7,-21,95*,1,2
CC12CC3CC(C)(C1)CC(C(=O)NC(=S)N1CCCCC1)(C3)C2,x,-9,-4,77*,-2,0
CCOC(=O)CCc1c(C)c2ccc(O)cc2oc1=O,x,-4,-8,20,90*,0
Cc1ccc(C)c(C(=O)c2c(C)nc3sccn23)c1,x,-15,1,-12,0,-1
CCn1c(SCC(=O)NCc2ccco2)nc2ccccc2c1=O,19,7,-9,1,23,1
O=C(Nc1cccc(-c2nc3ccccc3s2)c1)c1cc(=O)c2ccccc2o1,5,2,-27,-40,53*,6
O=C1NC(=S)S/C1=C\c1coc2ccc(O)cc2c1=O,21,x,-60,x,53*,x
COCCCn1c(SCC(=O)NC(C)(C)C)nnc1-c1ccccc1,x,4,14,66*,0,1

# High-throughput results as filed in PubChem BioAssay.
